Tests used:
P388 [1] = assay: Compound was evaluated for antitumor activity in mice bearing P388 leukemic cells from average survival time; format: functional, Mus musculus
Procedure, shortened: (§1)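 Ascites forms of Sarcoma 180 or P388 leukemia carried in CDF-1 mice. Recipients were implanted from donors with 7-day tumor growth. Compound given once daily for six consecutive days starting 24 h after implantation, with a tested range of 50–200 mg/kg per day. Hydrochloride salt solutions were adjusted to pH 6.5–7.0. Survival time was averaged, days ± SE. Body weight was tracked as a toxicity indicator.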

Mus musculus [2] = species: Mus musculus; assay: Average change in body weight from onset to the termination of drug therapy in mice bearing sarcoma 180 ascites cells; format: functional
Procedure, shortened: (§2)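 Ascitic Sarcoma 180 or P388 leukemia carried in CDF-1 mice; recipients transplanted from donors bearing 7-day tumors. Compound given once daily for six consecutive days from 24 h after implantation, over 50–200 mg/kg per day; hydrochloride salt solutions adjusted to pH 6.5–7.0. Mice weighed; % body-weight change onset to end of therapy taken as host toxicity; maximum effective daily dose reported from survival prolongation.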

[3] = Maximum effective daily dose required to inhibit the tumors of sarcoma 180 ascites cells; format: functional, Mus musculus; procedure, shortened: as §2
Mus musculus [4] = species: Mus musculus; assay: Ratio of average survival time of treated to control mice bearing sarcoma 180 ascites cells; format: functional
Procedure, shortened: (§3)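 In CDF-1 mice bearing ascitic P388 leukemia or Sarcoma 180 from 7-day donors, dosing ran once daily for six days from 24 h post-implant (range 50–200 mg/kg/day; HCl salts adjusted to pH 6.5–7.0). % T/C was the average survival time of treated over control animals × 100, reported at the maximum effective daily dose.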

P388 [5] = assay: Maximum effective daily dose required to inhibit the tumors of P388 leukemia; format: functional, Mus musculus; procedure, shortened: as §2
[6] = Compound was evaluated for antitumor activity in mice bearing sarcoma 180 ascites cells and average survival time; format: functional, Mus musculus; procedure, shortened: as §1
P388 [7] = assay: Compound was evaluated for antitumor activity in mice (control group) bearing P388 leukemic cells from average survival time; format: functional, Mus musculus; procedure, shortened: as §1
P388 [8] = assay: Compound was evaluated for average change in body weight from onset to the termination of drug therapy in mice bearing P388 leukemic cells; format: functional, Mus musculus; procedure, shortened: as §2
[9] = Compound was evaluated for antitumor activity in mice (control group) bearing sarcoma 180 ascites cells and average survival time; format: functional, Mus musculus; procedure, shortened: as §1
Mus musculus [10] = species: Mus musculus; assay: Ratio of average survival time of treated to control mice bearing P388 leukemia; format: functional; procedure, shortened: as §3
[11] = Compound was evaluated for antitumor activity in mice bearing sarcoma 180 ascites cells from average survival time; format: functional, Mus musculus; procedure, shortened: as §1
[12] = Compound was evaluated for antitumor activity in mice (control group) bearing sarcoma 180 ascites cells from average survival time; format: functional, Mus musculus; procedure, shortened: as §1
P388 [13] = assay: Compound was evaluated for antitumor activity in mice (control group) bearing P388 leukemic cells and average survival time; format: functional, Mus musculus; procedure, shortened: as §1
P388 [14] = assay: Compound was evaluated for antitumor activity in mice bearing P388 leukemic cells and average survival time; format: functional, Mus musculus; procedure, shortened: as §1
P388 [15] = assay: Compound was evaluated for antitumor activity in mice bearing P388 leukemic cells, and average change in body weight from onset to the termination of therapy; format: functional, Mus musculus; procedure, shortened: as §2

| Structure (SMILES) | Time (P388 [1]) [days] | Weight change (Mus musculus [2]) [%] | Dose [3] [mg/kg] | T/C (Mus musculus [4]) [%] | Dose (P388 [5]) [mg/kg] | Time [6] [days] | Time (P388 [7]) [days] | Weight change (P388 [8]) [%] | Time [9] [days] | T/C (Mus musculus [10]) [%] | Time [11] [days] | Time [12] [days] | Time (P388 [13]) [days] | Time (P388 [14]) [days] | Weight change (P388 [15]) [%] |
| --- | --- | --- | --- | --- | --- | --- | --- | --- | --- | --- | --- | --- | --- | --- | --- |
| Cc1cc(C)c(S(=O)(=O)N/N=C/c2ccc([N+](=O)[O-])cc2)c(C)c1.Cl | 17.2 | -10.2 | 100 | 231 | 150 | 26.4 | 14.2 | -3.5 | 11.4 | 121 | – | – | – | – | – |
| CN(/N=C/c1ccncc1)S(=O)(=O)c1ccc(Cl)cc1.Cl | – | -4.2 | 100 | 110 | – | – | – | – | – | – | 16 | 14.6 | – | – | – |
| O=[N+]([O-])c1ccc(/C=N/NS(=O)(=O)c2ccc(Cl)cc2)cc1 | – | -16 | 100 | 189 | 200 | 28.4 | – | -2.4 | 15 | 107 | – | – | 14.2 | 15.2 | – |
| Cc1ccc(S(=O)(=O)N/N=C/c2ccncc2)cc1.Cl | – | -14.5 | 100 | 249 | 150 | 36.4 | – | – | 14.6 | 118 | – | – | 14.6 | 17.2 | -7.6 |
| Cl.O=[N+]([O-])c1ccc(S(=O)(=O)N/N=C/c2ccncc2)cc1 | – | -8.1 | 75 | 328 | 200 | 37.4 | – | – | 11.4 | 128 | – | – | 13.8 | 17.6 | -7.5 |
| COc1ccc(S(=O)(=O)N/N=C/c2ccncc2)cc1.Cl | – | -10.7 | 100 | 218 | 150 | 31 | – | 0.7 | 14.2 | 123 | – | – | 14.6 | 18 | – |
| CC(=O)Nc1ccc(S(=O)(=O)N/N=C/c2ccncc2)cc1.Cl | 17.6 | -5.2 | 150 | 288 | 150 | – | 14.6 | – | – | 121 | 34 | 11.8 | – | – | -3.1 |
| Cc1ccc(S(=O)(=O)N/N=C/c2ccncc2)cc1 | – | -16.7 | 100 | 222 | – | – | – | – | – | – | 32.4 | 14.6 | – | – | – |
| Cl.O=S(=O)(N/N=C/c1ccncc1)c1ccc(Cl)cc1 | 16.6 | -5.4 | 150 | 242 | 200 | – | 14.8 | – | – | 112 | 28.6 | 11.8 | – | – | -5.4 |

— ChEMBL document CHEMBL1123062, “Relationship between structure and antineoplastic activity of (arylsulfonyl)hydrazones of 4-pyridinecarboxaldehyde” (1985)
